The values below come from ChEMBL document CHEMBL3085699, “Design, synthesis, and biological evaluation of indole-2-carboxamides: a promising class of antituberculosis agents” (J Med Chem, 2013).

Converted amounts (≈) assume the structure as drawn. Some results are limits rather than exact numbers.

Data set [1] is described as follows: Aqueous solubility of the compound at pH 6.8 after 24 hrs by high-throughput equilibrium solubility assay. As to conditions: buffer. It is filed as physicochemical. An outline of the steps: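 Miniaturized shake-flask equilibrium method. DMSO stock removed by centrifugal evaporation, aqueous buffer added, shaken 24 h. Plunger pushed through a filter membrane, shaken a further 30 min, and filtrate quantified by HPLC.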

The test system of data set [2] is Mycobacterium tuberculosis. As to the kind of experiment: Antimicrobial activity against Mycobacterium tuberculosis H37Rv ATCC 27294 after 5 days by three-fold serial dilution assay. It is filed as functional. The note with it: H37Rv ATCC 27294, 120 h. An outline of the steps: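 H37Rv grown in 7H9 broth with 0.05% Tween 80 and 10% ADS. Compounds in 90% DMSO, three-fold serially diluted in duplicate. Early-log culture diluted to OD600 0.02 was added, then incubated at 37 °C for 5 days. Growth read by absorbance. MIC50 (50% growth inhibition) taken from non-linear curve fits. Isoniazid ran as internal control in every assay.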

Data set [3] is described as follows: Intrinsic clearance in mouse liver microsomes by LC/MS/MS analysis. In kind it is ADME, Microsome. As to conditions: read-out: CLH. The essentials: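 Compound depletion in liver microsomes of the named species, measured by LC/MS/MS. In vitro half-life gave hepatic extraction ratio and predicted metabolic clearance.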

A word on the thermodynamic solubility: it is the concentration in solution at equilibrium with solid. As usually defined, the MIC50 is an inhibitory concentration at the 50% level, which refers to growth in some studies and to a panel of isolates in others. `Cc1cc(C)c2cc(C(=O)Nc3ccccc3)[nH]c2c1` displayed a thermodynamic solubility at 24 h in data set [1] of under 4 µM. In data set [2], the MIC50 worked out at 16 µM (≈ 4.23 µg/mL).

Take `CC1CCC(NC(=O)c2cc3c(Cl)cccc3[nH]2)CC1` (stereo not given): in data set [3], the microsomal CLint worked out at 462 µL/min/mg. The MIC50 in data set [2] was determined as 0.19 µM (≈ 0.0553 µg/mL).

For the compound `CCC(C)NC(=O)c1cc2c(C)cc(C)cc2[nH]1` (stereo not given), the solubility (thermodynamic) at 24 h in data set [1] came out at 22 µM (≈ 5.38 µg/mL). For the same compound, in data set [2], the MIC50 amounted to 9.33 µM (≈ 2.28 µg/mL).

Consider `CC1CCC(NC(=O)c2cc3cc(Cl)ccc3[nH]2)CC1` (stereo not given), for which the microsomal CLint in data set [3] turned out to be 122 µL/min/mg. The MIC50 in data set [2] turned out to be 1.29 µM (≈ 0.375 µg/mL).

Turning to `CC1CCC(NC(=O)c2cc3c(Cl)ccc(Cl)c3[nH]2)CC1` (stereo not given), in data set [3], the microsomal CLint came to 40.4 µL/min/mg. In data set [2], this compound had an MIC50 of over 20 µM.

In turn, `Cc1cc(C)c2cc(C(=O)NC3CCOCC3)[nH]c2c1` displayed a thermodynamic solubility at 24 h in data set [1] of 17 µM (≈ 4.63 µg/mL). The compound further had an MIC50 in data set [2] of over 20 µM.

`CC1CCC(NC(=O)c2cc3c(Cl)cc(F)cc3[nH]2)CC1` (stereo not given): in data set [3], the microsomal CLint stood at 77 µL/min/mg. Also, the solubility (thermodynamic) at 24 h in data set [1] is under 4 µM. Further, the MIC50 in data set [2] amounted to 0.18 µM (≈ 0.0556 µg/mL).

For `Cc1cc(C)c2cc(C(=O)NC3CCCCCC3)[nH]c2c1`, the solubility (thermodynamic) at 24 h in data set [1] is under 4 µM. The compound also returned an MIC50 in data set [2] of 0.1 µM (≈ 0.0284 µg/mL).

For `Cc1cc(C)c2cc(C(=O)N[C@@H]3CCCC[C@@H]3C)n(C)c2c1`, in data set [2], the MIC50 was over 20 µM.

Take `COCCNC(=O)c1cc2c(C)cc(C)cc2[nH]1`: the solubility (thermodynamic) at 24 h in data set [1] is 620 µM (≈ 153 µg/mL). The MIC50 in data set [2] was over 20 µM.

With `Cc1cc(C)c2cc(C(=O)NC3CCN(C)CC3)[nH]c2c1`, in data set [1], the thermodynamic solubility at 24 h is over 10000 µM. The compound further had an MIC50 in data set [2] of over 20 µM.

Take `CC1CCC(NC(=O)c2cc3ccc(Cl)c(Cl)c3[nH]2)CC1` (stereo not given): in data set [3], the microsomal CLint was found to be 308 µL/min/mg. The MIC50 in data set [2] is 0.97 µM (≈ 0.315 µg/mL).

For `C[C@H]1CC[C@@H](NC(=O)c2cc3c(Cl)cc(Cl)cc3[nH]2)CC1`, in data set [3], the microsomal CLint is 47 µL/min/mg. This compound displayed a solubility (thermodynamic) at 24 h in data set [1] of under 4 µM. In data set [2], this compound registered an MIC50 of 0.18 µM (≈ 0.0585 µg/mL).

As for `CC1CCC(NC(=O)c2cc3cc(Cl)c(Cl)cc3[nH]2)CC1` (stereo not given), the microsomal CLint in data set [3] amounted to 73.3 µL/min/mg. In data set [2], the MIC50 was determined as 0.16 µM (≈ 0.052 µg/mL).

For the compound `CC1CCC(NC(=O)c2cc3cc(Cl)cc(Cl)c3[nH]2)CC1` (stereo not given), in data set [3], the microsomal CLint is 187 µL/min/mg. For the same compound, in data set [2], the MIC50 came to 0.41 µM (≈ 0.133 µg/mL).

Regarding `Cc1nc(C)c2cc(C(=O)N[C@@H]3CCCC[C@@H]3C)[nH]c2n1`, in data set [1], the solubility (thermodynamic) at 24 h was found to be 143 µM (≈ 41 µg/mL). Further, the MIC50 in data set [2] is over 20 µM.

`NNC(=O)c1ccncc1` [ISONIAZID] had an MIC50 in data set [2] of 0.33 µM (≈ 0.0453 µg/mL). That is a sub-micromolar value.

In data set [2], `Cc1cc(C)c2cc(C(=O)NCC(C)C)[nH]c2c1` yielded an MIC50 of 11.8 µM (≈ 2.9 µg/mL).

The compound `CCC(CC)NC(=O)c1cc2c(C)cc(C)cc2[nH]1` registered a solubility (thermodynamic) at 24 h in data set [1] of under 4 µM. In data set [2], this compound yielded an MIC50 of 4.33 µM (≈ 1.12 µg/mL).

With `Cc1cc(C)c2cc(C(=O)NC3CCCCC3)[nH]c2c1`, the solubility (thermodynamic) at 24 h in data set [1] was under 4 µM. This compound also gave an MIC50 in data set [2] of 0.82 µM (≈ 0.222 µg/mL).

Take `Cc1cc2[nH]c(C(=O)N[C@@H]3CCCC[C@@H]3C)cc2c(C)n1`: the MIC50 in data set [2] is over 20 µM.

As to `CC1CCC(NC(=O)c2cc3c(Cl)c(Cl)ccc3[nH]2)CC1` (stereo not given), the microsomal CLint in data set [3] was 60.8 µL/min/mg. In data set [2], this compound returned an MIC50 of 0.22 µM (≈ 0.0716 µg/mL).

In turn, `Cc1cc(C)c2c(c1)NC(C(=O)N[C@@H]1CCCC[C@@H]1C)C2` (stereo not given in full) yielded a solubility (thermodynamic) at 24 h in data set [1] of under 4 µM. The compound also displayed an MIC50 in data set [2] of 1.24 µM (≈ 0.355 µg/mL).

As to `Cc1cc(C)c2cc(C(=O)N(C)C3CCCCC3)[nH]c2c1`, the MIC50 in data set [2] was over 20 µM.

On to `CC1CCC(NC(=O)c2cc3cccc(Cl)c3[nH]2)CC1` (stereo not given), for which the microsomal CLint in data set [3] was 1040 µL/min/mg. Moreover, the MIC50 in data set [2] was determined as 1.49 µM (≈ 0.433 µg/mL).

`Cc1cc(C)c2cc(C(=O)NCCC(C)C)[nH]c2c1` registered an MIC50 in data set [2] of 3.26 µM (≈ 0.842 µg/mL).

In the case of `Cc1cc(C)c2cc(C(=O)NC3CCCCC3O)[nH]c2c1` (stereo not given), the solubility (thermodynamic) at 24 h in data set [1] was 56 µM (≈ 16 µg/mL). The compound also registered an MIC50 in data set [2] of 8.9 µM (≈ 2.55 µg/mL).

With `CC1CCC(NC(=O)c2cc3ccc(Cl)cc3[nH]2)CC1` (stereo not given), the microsomal CLint in data set [3] worked out at 433 µL/min/mg. This compound gave an MIC50 in data set [2] of 0.23 µM (≈ 0.0669 µg/mL).

In turn, `Cc1cc(C)c2cc(C(=O)NC(C)C)[nH]c2c1` returned a thermodynamic solubility at 24 h in data set [1] of 20 µM (≈ 4.61 µg/mL). For the same compound, the MIC50 in data set [2] is over 20 µM.

On to `Cc1cc(C)c2nc(C(=O)N[C@@H]3CCCC[C@@H]3C)[nH]c2c1`, for which the MIC50 in data set [2] is over 20 µM.
